Results collected from several papers.
Protocols differ between the studies behind these lines.
Read-out: cell growth or viability

| Compound | cell line | method | time | IC50 |
| --- | --- | --- | --- | --- |
| c1ccc(-c2cc(CNc3cccc4cccnc34)on2)nc1 | Z-138 | MTS | 72 h | 28.2 µM |
| CN1CCC(NC2CCc3[nH]c4c(C(N)=O)ccc(-c5ccccc5Cl)c4c3C2)CC1 (stereo not shown) | BXPC-3 | – | 96 h | 0.0347 µM |
| O=C1C(=Nc2ccc(Cl)cc2Br)c2ccccc2N1Cc1ccc([N+](=O)[O-])cc1 | B16 | MTT | 48 h | 2.14 µM |
| FC(F)(F)c1ccc(-c2cc(COc3cc(C(F)(F)F)nc4ccccc34)on2)cc1 | Z-138 | MTS | 72 h | > 100 µM |
| O=C1Nc2ccccc2C1=Nc1ccccc1I | B16 | MTT | 48 h | 7.38 µM |
| COc1cc([C@@H]2c3cc4c(cc3[C@@H](O[C@@H]3O[C@@H]5CO[C@@H](C)O[C@H]5[C@H](O)[C@H]3O)[C@H]3COC(=O)[C@H]23)OCO4)cc(OC)c1O | Z-138 | MTS | 72 h | 0.03 µM |
| CONC(=O)c1cccc2c1cc(C)n2-c1nc2c(c(NCc3ccccc3)n1)CCCN2 | BXPC-3 | – | 72 h | 1.4 µM |
| CC(C)c1cccc(C(C)C)c1N=C1C(=O)Nc2ccccc21 | B16 | MTT | 48 h | 6.88 µM |
| N#Cc1ccc(-c2cc(COc3cc(C(F)(F)F)nc4ccccc34)on2)cc1 | Z-138 | MTS | 72 h | 36.7 µM |
| Cc1cc2c(C(=O)O)cccc2n1-c1nc2c(c(NCc3ccccc3)n1)CCCN2 | ARP-1 | – | 72 h | 0.9 µM |
| CC(C)c1cccc(C(C)C)c1N=C1C(=O)N(Cc2ccc(Br)cc2)c2ccccc21 | B16 | MTT | 48 h | 34.2 µM |
| Cc1nn(-c2ccc(S(=O)(=O)N3CCN(C)CC3)cc2)c2nn3nnnc3nc12 | DLD-1 | MTT | – | 0.08 µM |
| O=C(CSc1nc2ccccc2s1)N/N=C/c1ccc(OCC(=O)Nc2cccc(Br)c2)cc1 | Z-138 | MTS | 72 h | > 100 µM |
| CCc1ccc(N=C2C(=O)Nc3ccccc32)cc1 | B16 | MTT | 48 h | 37.3 µM |
| Cc1cc2c(C(N)=O)cccc2n1-c1nc2c(c(NCc3ccccc3)n1)CCCN2 | ARP-1 | – | 72 h | 1.3 µM |
| FC(F)(F)c1cc(OCc2cc(-c3ccc(Cl)cc3Cl)no2)c2ccccc2n1 | Z-138 | MTS | 72 h | > 100 µM |
| O=C1C(=Nc2ccccc2I)c2ccccc2N1Cc1cccc(Cl)c1 | B16 | MTT | 48 h | 5.86 µM |
| O=c1cc(OCc2cc(-c3ccc(C(F)(F)F)cc3)no2)c2ccccc2o1 | Z-138 | MTS | 72 h | > 100 µM |
| O=C(CSc1nc2ccccc2s1)N/N=C/c1ccc(OCC(=O)Nc2cccc([N+](=O)[O-])c2)cc1 | Z-138 | MTS | 72 h | > 100 µM |
